Reference: article PMC5099097 (Antiviral research, 2016)

How the values were obtained:
HCMV T3429 (UL54 mutant) = experiment: SEAP assay, recombinant GCV-resistant HCMV T3429 on MRC-5 cells; format: cell-based, human cytomegalovirus; conditions: Supplemental Table 1 (values not available)
HCMV T3252 (UL97 mutant) = experiment: SEAP assay, recombinant GCV-resistant HCMV T3252 on MRC-5 cells; format: cell-based, human cytomegalovirus; conditions: Supplemental Table 1 (values not available)
HCMV TB40E [1] = experiment: GCV and p5RD alone and combined, TB40E-Luc on MRC-5 cells; format: cell-based, human cytomegalovirus; conditions: 3 μM GCV alone
HCMV TB40E [2] = experiment: Luciferase assay: peptide reduction of HCMV TB40E-Luc infection of MRC-5 cells; format: cell-based, human cytomegalovirus; conditions: peptide concentration >200 μM
MCMV = conditions: relative to p5; ref Dogra et al., 2015; Martin et al., 2013; Wall et al., 2011; cited from earlier work
HCMV TB40E [3] = experiment: Luciferase assay: TB40E-Luc infection of MRC-5, HFF, ARPE-19 and HAEC cells; format: cell-based, human cytomegalovirus; conditions: 200 μM peptide added 30 min prior to infection, ARPE-19, HAEC
Method in brief: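 At 80–85% confluency, cells (MRC-5, HFF, ARPE-19 or HAEC) got 200 μM peptide in 10% FBS/PBS, or vehicle alone, 30 min before HCMV TB40E (luciferase, UL18 promoter) at ~35–50 pfu (~2500–3000 RLU). Inoculum was removed after 60 min at 37 °C. Cells were lysed after 3 days and luminescence read. Uninfected background was subtracted and values normalized to infected untreated cells. Three experiments, three replicates each.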

[4] = design: species or system BALB/c mice; conditions: mouse, in vivo, iv

Row | Molecule | susceptibility of T3429 to GCV (HCMV T3429 (UL54 mutant)) | susceptibility of T3252 to GCV (HCMV T3252 (UL97 mutant)) | reduction in HCMV infection (HCMV TB40E [1]) | reduction of HCMV infection (HCMV TB40E [2]) [%] | blocks MCMV infection more efficiently than p5 (fold) (MCMV) [x] | reduction of HCMV infection in all cell types (HCMV TB40E [3]) [%] | time by which the majority of the peptide was excreted or degraded [4] [h] | time retained at high levels in the spleen, liver and kidneys post injection [4]
1 | Nc1nc(O)c2ncn(COC(CO)CO)c2n1 [GCV, ganciclovir] | resistant to high concentrations | resistant to high concentrations | ~ 95% | – | – | – | – | –
2 | GGGYSRAQRAQARQARQAQRARGARQ [p5R] | – | – | – | ≥ 90 | 2 | > 80 | ≤ 4 | rapidly dehalogenated and/or excreted
